Data published in ChEMBL document CHEMBL1145471, “Small molecule regulators of autophagy identified by an image-based high-throughput screen” (Proc Natl Acad Sci U S A, 2007).
Calls of active or inactive are those of the source. The calls are words filed in the database; no cut-off is given here.

Assays:
[1] = test system: H4; test: Increase in light chain 3-GFP+ autophagosome vesicle area per cell in human H4 cells at 7.7 uM after 24 hrs by high throughput fluorescence microscopy relative to control; type: functional
Procedure, shortened: (§1)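 H4 cells stably expressing LC3-GFP, seeded in 96-well plates and exposed to compound for 24 h; fixed in 4% paraformaldehyde, nuclei stained with 3 μg/ml DAPI. Automated fluorescence microscopy scored number, size and intensity of LC3-GFP spots; values expressed relative to DMSO-treated wells, rapamycin positive control. Triplicate wells, mean ± SD; experiments repeated three times.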

[2] = test system: H4; test: Increase in light chain 3-GFP+ autophagosome vesicle number per cell in human H4 cells at 7.7 uM after 24 hrs by high throughput fluorescence microscopy relative to control; type: functional
Procedure, shortened: (§2)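 H4 cells stably expressing LC3-GFP, kept in DMEM/10% FBS at 37°C, 5% CO2, were seeded in 96-well plates and exposed to compound for 24 h. Cells were then fixed in 4% paraformaldehyde and stained with 3 μg/ml DAPI. Automated fluorescence microscopy scored the number, size and intensity of LC3-GFP spots. Values are percent of DMSO wells, in triplicate, mean ± SD. Rapamycin served as positive control.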

[3] = test system: H4; test: Increase in light chain 3-GFP+ autophagosome vesicle intensity per cell in human H4 cells at 7.7 uM after 24 hrs by high throughput fluorescence microscopy relative to control; type: functional; procedure, shortened: as §1
[4] = test system: H4; test: Effect on FYVE-RFP+ vesicle intensity per cell in human H4 cells after 2 hrs relative to control; type: functional; set-up: concentration or dose not given beside the values
Procedure, shortened: (§3)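 H4 cells stably expressing FYVE-RFP (H4-FYVE), grown in DMEM with 10% FBS, penicillin/streptomycin and 2 mM L-glutamine at 37°C, 5% CO2, seeded in 96-well plates and exposed to compound. Fixed in 4% paraformaldehyde, nuclei stained with 3 μg/ml DAPI, FYVE-RFP+ vesicles quantified by high-throughput fluorescence microscopy against DMSO control. Triplicate wells, mean ± SD.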

[5] = test system: H4; test: Effect on FYVE-RFP+ vesicle intensity per cell in human H4 cells after 4 hrs relative to control; type: functional; set-up: concentration or dose not given beside the values; procedure, shortened: as §3
[6] = test system: H4; test: Effect on FYVE-RFP+ vesicle intensity per cell in human H4 cells after 8 hrs relative to control; type: functional; set-up: concentration or dose not given beside the values; procedure, shortened: as §3
[7] = test system: H4; test: Increase in long-lived protein degradation in human H4 cells after 1 hr relative to control; type: functional; set-up: concentration or dose not given beside the values
[8] = test system: H4; test: Increase in long-lived protein degradation in human H4 cells after 2 hrs relative to control; type: functional; set-up: concentration or dose not given beside the values
[9] = test system: H4; test: Increase in long-lived protein degradation in human H4 cells after 4 hrs relative to control; type: functional; set-up: concentration or dose not given beside the values
[10] = test system: H4; test: Increase in long-lived protein degradation in human H4 cells after 24 hrs relative to control; type: functional; set-up: concentration or dose not given beside the values
[11] = test system: H4; test: Induction of light chain 3-GFP level in human H4 cells at 7.7 uM after 24 hrs by high throughput fluorescence microscopy relative to control; type: functional; procedure, shortened: as §2
[12] = test system: H4; test: Reduction of poly(Q) level in human H4 cells expressing EGFP-Q79-HA after 24 hrs; type: functional, cell-based
Procedure, shortened: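 H4 cells were transiently transfected with an EGFP-Q79-HA expression vector. The medium was replaced 6 h after transfection and compounds were added. Poly(Q) was detected with anti-HA antibody.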

[13] = target: Serine/threonine-protein kinase mTOR (Homo sapiens, UniProt P42345); test: Effect on mTOR phosphorylation in human H4 cells at 3.7 uM after 4 hrs; type: cell-based
Procedure, shortened: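 H4 cells exposed to compound for 4 h. Lysates analysed by Western blot with anti-phospho and anti-total mTOR antibodies, with actin as loading control. Rapamycin served as reference.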

[14] = test system: H4; test: Increase in light chain 3-GFP+ autophagosome vesicle area per cell in human H4 cells at 3.7 uM after 24 hrs by high throughput fluorescence microscopy relative to control; type: functional
Procedure, shortened: (§4)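 H4 cells stably expressing LC3-GFP, seeded in 96-well plates and exposed to compound for 24 h; screening concentrations were 3–12 μM, with rapamycin 0.22 μM and bafilomycin A1 0.40 μM. Cells fixed in 4% paraformaldehyde and stained with 3 μg/ml DAPI. Number, size and intensity of LC3-GFP spots measured by high-throughput fluorescence microscopy and expressed as percent of DMSO-treated wells. Rapamycin was the positive control. Triplicate wells, mean ± SD; experiments repeated three times.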

[15] = test system: H4; test: Induction of light chain 3-GFP level in human H4 cells at 3.7 uM after 24 hrs by high throughput fluorescence microscopy relative to control; type: functional
Procedure, shortened: (§5)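 H4 cells stably expressing LC3-GFP, grown in DMEM with 10% FBS, penicillin/streptomycin and 2 mM L-glutamine at 37°C, 5% CO2. Cells were seeded in 96-well plates and exposed to library compounds at 3–12 μM for 24 h, then fixed in 4% paraformaldehyde and stained with 3 μg/ml DAPI. LC3-GFP spot number, size and intensity were measured by high-throughput fluorescence microscopy and expressed relative to DMSO. Triplicates, mean ± SD.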

[16] = test system: H4; test: Increase in light chain 3-GFP+ autophagosome vesicle intensity per cell in human H4 cells at 3.7 uM after 24 hrs by high throughput fluorescence microscopy relative to control; type: functional; procedure, shortened: as §4
[17] = test system: H4; test: Increase in ratio of light chain 3 subunit 2 to light chain 3 subunit 1 in human H4 cells at 3.7 uM after 4 hrs by Western blot; type: functional, cell-based
Procedure, shortened: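 H4 cells were treated with each compound for 4 h, then lysed. Lysates were immunoblotted with anti-LC3 antibody, with actin as loading control. LC3II and LC3I bands were compared as an LC3II/LC3I ratio.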

[18] = test system: H4; test: Increase in light chain 3-GFP+ autophagosome vesicle number per cell in human H4 cells at 3.7 uM after 24 hrs by high throughput fluorescence microscopy relative to control; type: functional
Procedure, shortened: (§6)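 H4 cells stably expressing LC3-GFP were grown in DMEM with 10% FBS and 2 mM L-glutamine at 37°C, 5% CO2. They were exposed to each compound for 24 h, with DMSO as negative and rapamycin as positive control. Cells were then fixed in 4% paraformaldehyde and stained with 3 μg/ml DAPI. High-throughput fluorescence imaging scored LC3-GFP spot number, size and intensity, expressed relative to DMSO. Mean ± SD of triplicates; experiments repeated three times.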

[19] = test system: H4; test: Increase in light chain 3-GFP+ autophagosome vesicle area per cell in human H4 cells at 5.9 uM after 24 hrs by high throughput fluorescence microscopy relative to control; type: functional; procedure, shortened: as §4
[20] = test system: H4; test: Increase in light chain 3-GFP+ autophagosome vesicle number per cell in human H4 cells at 5.9 uM after 24 hrs by high throughput fluorescence microscopy relative to control; type: functional; procedure, shortened: as §6
[21] = test system: H4; test: Increase in light chain 3-GFP+ autophagosome vesicle intensity per cell in human H4 cells at 5.9 uM after 24 hrs by high throughput fluorescence microscopy relative to control; type: functional; procedure, shortened: as §6
[22] = test system: H4; test: Increase in FYVE-RFP+ vesicle intensity per cell in human H4 cells after 2 hrs relative to control; type: functional; set-up: concentration or dose not given beside the values; procedure, shortened: as §3
[23] = test system: H4; test: Increase in FYVE-RFP+ vesicle intensity per cell in human H4 cells after 4 hrs relative to control; type: functional; set-up: concentration or dose not given beside the values; procedure, shortened: as §3
[24] = test system: H4; test: Increase in FYVE-RFP+ vesicle intensity per cell in human H4 cells after 8 hrs relative to control; type: functional; set-up: concentration or dose not given beside the values; procedure, shortened: as §3
[25] = test system: H4; test: Induction of light chain 3-GFP level in human H4 cells at 5.9 uM after 24 hrs by high throughput fluorescence microscopy relative to control; type: functional; procedure, shortened: as §5
[26] = test system: H4; test: Increase in light chain 3-GFP+ autophagosome vesicle number per cell in human H4 cells at 6.1 uM after 24 hrs by high throughput fluorescence microscopy relative to control; type: functional; procedure, shortened: as §2
[27] = test system: H4; test: Increase in light chain 3-GFP+ autophagosome vesicle area per cell in human H4 cells at 6.1 uM after 24 hrs by high throughput fluorescence microscopy relative to control; type: functional; procedure, shortened: as §1
[28] = test system: H4; test: Increase in light chain 3-GFP+ autophagosome vesicle intensity per cell in human H4 cells at 6.1 uM after 24 hrs by high throughput fluorescence microscopy relative to control; type: functional; procedure, shortened: as §1
[29] = test system: H4; test: Induction of light chain 3-GFP level in human H4 cells at 6.1 uM after 24 hrs by high throughput fluorescence microscopy relative to control; type: functional; procedure, shortened: as §2

CN1CCN(C2=Nc3cc(Cl)ccc3Nc3ccccc32)CC1 [CLOZAPINE]
Activity [1]: 275.5% | Activity [2]: 216.53% | Activity [3]: 350.13% | Activity [4]: 64.04% | Activity [5]: 74.79% | Activity [6]: 78.38% | Activity [7]: 115.64% | Activity [8]: 125.71% | Activity [9]: 11.93% | Activity [10]: 119.5% | Activity [11]: 139.18%

CCCCc1oc2ccccc2c1C(=O)c1cc(I)c(OCCN(CC)CC)c(I)c1 [AMIODARONE]
Activity [12]: Dose-dependent effect | Activity [13]: inactive | Activity [14]: 236.64% | Activity [15]: 138.5% | Activity [16]: 327.25% | Activity [4]: 92.5% | Activity [5]: 89.23% | Activity [6]: 83.45% | Activity [7]: 101.32% | Activity [8]: 122.42% | Activity [9]: 110.75% | Activity [10]: 116.73% | Activity [17]: Active | Activity [18]: 189.25%

CN(C)C[C@H](O)Cn1c2ccc(Br)cc2c2cc(Br)ccc21 [WISKOSTATIN]
Activity [19]: 1226.54% | Activity [20]: 789.24% | Activity [21]: 2401.38% | Activity [22]: 267.9% | Activity [23]: 240.08% | Activity [24]: 131.93% | Activity [7]: 68.51% | Activity [8]: 90.21% | Activity [9]: 92.99% | Activity [10]: 97.71% | Activity [25]: 96.96%

CC1=C2C[C@H]3[C@@H](CC=C4C[C@@H](O)CC[C@@]43C)[C@@H]2CC[C@]12O[C@@H]1C[C@H](C)CN[C@H]1[C@H]2C [CYCLOPAMINE]
Activity [26]: 313.88% | Activity [27]: 511.72% | Activity [28]: 1564.12% | Activity [4]: 108.75% | Activity [5]: 75.21% | Activity [6]: 96.38% | Activity [7]: 91.74% | Activity [8]: 111.02% | Activity [9]: 109.69% | Activity [10]: 103.97% | Activity [29]: 110.76%
